From PubChem BioAssay AID463076 (The Scripps Research Institute Molecular Screening Center, 2010)
Active and inactive are the calls of the source.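 How the source made its calls: active means compounds blocking FLT3 kinase activity with IC50 at or below 1000 nM; inactive means IC50 above 1000 nM.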

Target: Receptor-type tyrosine-protein kinase FLT3 (Homo sapiens) (UniProt P36888)
Assay: FLT3 kinase inhibition, late-stage follow-up, selectivity assay for CK1d inhibitor project, biochemical, radioactive 33P-ATP, powder samples (AID 463076)
Details: purified FLT3, 33P-ATP Abltide filter-binding assay
Procedure, shortened: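 System: Kinase enzyme in a cell-free radiometric reaction | Times: Kinase reaction 120 min at room temperature | Detection: Filter binding of 33P radioactivity incorporated into peptide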

Sequence of Receptor-type tyrosine-protein kinase FLT3 (Homo sapiens) (P36888 whole entry, looked up): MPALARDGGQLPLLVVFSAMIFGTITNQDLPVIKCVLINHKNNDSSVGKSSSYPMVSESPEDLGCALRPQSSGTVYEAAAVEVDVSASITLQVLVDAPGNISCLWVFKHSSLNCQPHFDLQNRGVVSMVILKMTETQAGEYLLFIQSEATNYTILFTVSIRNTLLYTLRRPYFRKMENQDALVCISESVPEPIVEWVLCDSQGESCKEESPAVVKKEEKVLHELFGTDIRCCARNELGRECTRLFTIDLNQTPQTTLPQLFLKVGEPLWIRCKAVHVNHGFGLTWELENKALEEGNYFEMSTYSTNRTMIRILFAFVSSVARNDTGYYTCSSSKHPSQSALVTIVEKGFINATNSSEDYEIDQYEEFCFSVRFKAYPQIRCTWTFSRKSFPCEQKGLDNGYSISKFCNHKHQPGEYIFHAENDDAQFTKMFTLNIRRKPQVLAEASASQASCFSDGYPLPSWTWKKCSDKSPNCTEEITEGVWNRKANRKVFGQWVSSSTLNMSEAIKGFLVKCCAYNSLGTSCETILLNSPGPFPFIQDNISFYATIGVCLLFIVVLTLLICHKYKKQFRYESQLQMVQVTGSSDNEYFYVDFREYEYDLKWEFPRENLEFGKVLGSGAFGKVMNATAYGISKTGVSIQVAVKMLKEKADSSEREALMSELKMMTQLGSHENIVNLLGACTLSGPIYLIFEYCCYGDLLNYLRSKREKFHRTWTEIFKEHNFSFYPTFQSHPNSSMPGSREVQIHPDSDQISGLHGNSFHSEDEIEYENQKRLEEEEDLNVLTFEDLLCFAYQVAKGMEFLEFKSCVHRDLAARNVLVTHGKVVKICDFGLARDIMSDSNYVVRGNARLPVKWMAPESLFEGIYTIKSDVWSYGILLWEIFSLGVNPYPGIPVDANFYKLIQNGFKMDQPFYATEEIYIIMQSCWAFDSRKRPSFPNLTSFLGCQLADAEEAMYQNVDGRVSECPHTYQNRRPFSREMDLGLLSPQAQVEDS

IC50	SMILES
305 nM	O=[N+]([O-])c1cccc2[nH]c(CNc3nc(N4CCOCC4)nc4c3ncn4-c3ccsc3)nc12
100 nM	c1ccc2[nH]c(CNc3nc(N4CCOCC4)nc4c3ncn4-c3ccsc3)nc2c1
509 nM	FC(F)(F)c1ccc2nc(CNc3nc(N4CCOCC4)nc4c3ncn4-c3ccsc3)[nH]c2c1
14 nM	COc1ccc2nc(CNc3nc(N4CCOCC4)nc4c3ncn4-c3ccsc3)[nH]c2c1
262 nM	FC(F)(F)c1cccc2[nH]c(CNc3nc(N4CCOCC4)nc4c3ncn4-c3ccsc3)nc12
79 nM	Fc1ccc2nc(CNc3nc(N4CCOCC4)nc4c3ncn4-c3ccsc3)[nH]c2c1
975 nM	c1ccc2cc3[nH]c(CNc4nc(N5CCOCC5)nc5c4ncn5-c4ccsc4)nc3cc2c1
62 nM	N#Cc1ccc2nc(CNc3nc(N4CCOCC4)nc4c3ncn4-c3ccsc3)[nH]c2c1
301 nM	Clc1ccc2nc(CNc3nc(N4CCOCC4)nc4c3ncn4-c3ccsc3)[nH]c2c1
inactive	Cc1ccnc(NC(=O)CCCOc2cc(=O)n(C)c3ccccc23)c1
240 nM	O=[N+]([O-])c1ccc2nc(CNc3nc(N4CCOCC4)nc4c3ncn4-c3ccsc3)[nH]c2c1
inactive	CC(C)n1cnc2c(NCc3nc4c([N+](=O)[O-])cccc4[nH]3)nc(N3CCOCC3)nc21
548 nM	CCOC(=O)c1cccc2[nH]c(CNc3nc(N4CCOCC4)nc4c3ncn4-c3ccsc3)nc12
